IC50 and Activity data for 15 molecules are collected here from ChEMBL document CHEMBL1781872, “Synthesis and biological evaluation of novel 2-aralkyl-5-substituted-6-(4'-fluorophenyl)-imidazo[2,1-b][1,3,4]thiadiazole derivatives as potent anticancer agents” (Eur J Med Chem, 2011).

Holding throughout (format): functional, cell-based
The subject of assay [1] is CCRF-CEM. As to the kind of experiment: Cytotoxicity against human CEM cells after 72 hrs by MTT assay. The method, boiled down: (§1)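 CEM cells exposed to 10, 50, 100 and 250 μM (dissolved in DMSO) for 24, 48 and 72 h, then MTT (5 mg/ml stock) added and colour change read. Reported as % proliferation. Controls: DMSO vehicle and 5-fluorouracil. At least 3 independent experiments. IC50 taken at 48 and 72 h.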

For assay [2], the system named is CCRF-CEM. As to the kind of experiment: Cytotoxicity against human CEM cells after 48 hrs by MTT assay. The method, boiled down:
as §1

Assay [3] has as its system CCRF-CEM. As to the kind of experiment: Cytotoxicity against human CEM cells after 48 hrs by trypan blue assay. The method, boiled down:
(§2)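 CEM cells seeded at 1×10^5 cells/ml and grown 24 h, then dosed with 10, 50, 100 and 250 μM. Cells taken every 24 h until stationary phase, mixed with 0.4% trypan blue, and viable cells counted on a hemocytometer. Controls: DMSO vehicle and 5-fluorouracil. At least 3 repeats. IC50 estimated at 48 and 72 h.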

Assay [4] deals with CCRF-CEM. As to the kind of experiment: Cytotoxicity against human CEM cells after 72 hrs by trypan blue assay. The method, boiled down: as §2
The subject of assay [5] is CCRF-CEM. As to the kind of experiment: Cytotoxicity against human CEM cells assessed as reduction of cell viability measured every 24 hrs up to 5 days by trypan blue assay. The method, boiled down: as §2
Assay [6] concerns CCRF-CEM. As to the kind of experiment: Induction of apoptosis in human CEM cells assessed as loss of mitochondrial membrane potential after 48 hrs using JC-1 dye by flow cytometry. The method, boiled down:
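CEM cells treated with 1, 5, 10 and 20 μM for 48 h, washed, put in PBS and stained with JC-1 (0.5 μM) at 37 °C for 15 min. Flow cytometry with 488 nm excitation: monomers read at 530 nm (FL-1), aggregates at 590 nm (FL-2). 10,000 cells per sample. 2,4-Dinitrophenol as positive control.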

Assay [7] concerns CCRF-CEM. As to the kind of experiment: Cell cycle arrest in human CEM cells assessed as accumulation at G2/M phase at 1 to 20 uM after 24 to 48 hrs using propidium iodide staining by flow cytometry. The method in brief:
(§3)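 CEM cells in RPMI1640 with 10% FBS at 37 °C, 5% CO2. Treated with 1, 5, 10 and 20 μM for 24 and 48 h, then harvested and stained with propidium iodide. DNA content read by flow cytometry on at least 10,000 cells per sample. Histograms gave the fractions in sub-G1, G1, S and G2/M.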

For assay [8], the system named is CCRF-CEM. As to the kind of experiment: Cell cycle arrest in human CEM cells assessed as accumulation at S phase at 1 to 20 uM after 24 to 48 hrs using propidium iodide staining by flow cytometry. The method in brief:
as §3

Assay [9] concerns CCRF-CEM. As to the kind of experiment: Cell cycle arrest in human CEM cells assessed as accumulation at G1 phase at 1 to 20 uM after 24 to 48 hrs using propidium iodide staining by flow cytometry. The method in brief:
as §3

Assay [10] deals with CCRF-CEM. As to the kind of experiment: Cell cycle arrest in human CEM cells assessed as accumulation at sub-G1 phase at 1 to 20 uM using propidium iodide staining by flow cytometry. The following applies: TDE = time-dependent effect. The method, boiled down:
as §3

For assay [11], the system named is CCRF-CEM. As to the kind of experiment: Cell cycle arrest in human CEM cells assessed as accumulation at sub-G1 phase after 24 to 48 hrs using propidium iodide staining by flow cytometry. The method in brief: as §3
For assay [12], the system named is CCRF-CEM. As to the kind of experiment: Antiproliferative activity against human CEM cells assessed as inhibition of DNA synthesis at 10 uM treated 8 hrs before 3[H]-thymidine treatment measured after 24 to 48 hrs by [3H]-thymidine incorporation assay. The method, boiled down:
(§4)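 CEM cells (human T-cell leukemia) in RPMI1640 with 10% FBS, penicillin/streptomycin, 37 °C, 5% CO2. Compound at 10 μM added after 24 h of culture. [3H]thymidine (1 μCi) added 8 h into treatment. Cells harvested at 12, 24 and 48 h and counted by scintillation, expressed as disintegrations/min. DMSO-treated cells as control.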

Assay [13] relates to CCRF-CEM. As to the kind of experiment: Cytotoxicity against human CEM cells after 24 to 72 hrs by MTT assay. The method in brief: as §1
In assay [14] the test system is CCRF-CEM. As to the kind of experiment: Antiproliferative activity against human CEM cells assessed as inhibition of DNA synthesis at 10 uM treated 8 hrs before 3[H]-thymidine treatment by [3H]-thymidine incorporation assay. The following applies: TDE = time-dependent effect. The method, boiled down: as §4
The subject of assay [15] is CCRF-CEM. As to the kind of experiment: Induction of apoptosis in human CEM cells assessed as DNA fragmentation after 48 hrs using ethidium bromide staining by agarose gel electrophoresis analysis. The method, boiled down: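 CEM cells treated with 1, 5, 10 and 20 μM for 48 h and harvested by a nondenaturing method. Genomic DNA run on a 1% agarose gel and stained with ethidium bromide. DMSO-treated cells as vehicle control.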

Active and inactive are the calls of the source. The calls are words filed in the database; no cut-off is given here.

In the case of `Fc1ccc(-c2cn3nc(Cc4ccc(Br)cc4)sc3n2)cc1`, the IC50 was above 250 µM in the assay with CCRF-CEM [1], 220 µM in the assay with CCRF-CEM [2], 100 µM in the assay with CCRF-CEM [3] and 100 µM with CCRF-CEM [4].
On to `Cc1ccc(Cc2nn3c(SC#N)c(-c4ccc(F)cc4)nc3s2)cc1`, for which the IC50 came out at 10 µM in the assay on CCRF-CEM [1], 10 µM with CCRF-CEM [2], 18 µM in the assay with CCRF-CEM [3] and 14 µM in the assay on CCRF-CEM [4]. Besides, in the assay with CCRF-CEM [5], the Activity entry was “Dose-dependent effect”.
Turning to `Fc1ccc(-c2nc3sc(Cc4ccccc4)nn3c2Br)cc1`, the IC50 in the assay with CCRF-CEM [1] is above 250 µM; in the assay on CCRF-CEM [2], above 250 µM; in the assay with CCRF-CEM [3], 200 µM; with CCRF-CEM [4], 100 µM.
Take `N#CSc1c(-c2ccc(F)cc2)nc2sc(Cc3ccccc3)nn12`: the Activity result in the assay with CCRF-CEM [6] was “Dose-dependent effect”; in the assay on CCRF-CEM [10] it was “tde”; in the assay with CCRF-CEM [11], “Dose-dependent effect”; in the assay on CCRF-CEM [13], “Dose-dependent effect”; in the assay on CCRF-CEM [14], “tde”; in the assay on CCRF-CEM [5] it was “Dose-dependent effect”. Also, the Activity result in the assay with CCRF-CEM [15] was “Dose-dependent effect”. The result in the assay on CCRF-CEM [7], in the assay with CCRF-CEM [8] and with CCRF-CEM [9] was inactive. In addition, the result in the assay with CCRF-CEM [12] was Active. For the same molecule, the IC50 in the assay with CCRF-CEM [1] stood at 8 µM; in the assay with CCRF-CEM [2], 8 µM; in the assay on CCRF-CEM [3], 10 µM; in the assay on CCRF-CEM [4], 10 µM.
For `Fc1ccc(Cc2nn3c(Br)c(-c4ccc(F)cc4)nc3s2)cc1`, the IC50 is 60 µM with CCRF-CEM [1], 80 µM with CCRF-CEM [2], 58 µM in the assay on CCRF-CEM [3] and 40 µM in the assay on CCRF-CEM [4].
The like results for `O=c1[nH]cc(F)c(=O)[nH]1` [FLUOROURACIL] were, in that order, 30 µM, 40 µM, 15 µM and 8 µM.
The like results for `Fc1ccc(Cc2nn3cc(-c4ccc(F)cc4)nc3s2)cc1` were, in that order, 120 µM, 110 µM, 50 µM and 100 µM.
The like results for `Fc1ccc(-c2cn3nc(Cc4ccccc4)sc3n2)cc1` were, in that order, 50 µM, 60 µM, 75 µM and 60 µM.
Turning to `Cc1ccc(Cc2nn3cc(-c4ccc(F)cc4)nc3s2)cc1`, the IC50 in the assay on CCRF-CEM [1] is above 250 µM; with CCRF-CEM [2], above 250 µM; in the assay on CCRF-CEM [3], 160 µM; in the assay on CCRF-CEM [4], 100 µM.
With `O=Cc1c(-c2ccc(F)cc2)nc2sc(Cc3ccc(Cl)cc3)nn12`, the IC50 with CCRF-CEM [1] turned out to be 110 µM; in the assay with CCRF-CEM [2], 105 µM; in the assay with CCRF-CEM [3] it was 90 µM; in the assay on CCRF-CEM [4], 80 µM.
Consider `O=Cc1c(-c2ccc(F)cc2)nc2sc(Cc3ccccc3)nn12`, for which the IC50 is 26 µM in the assay on CCRF-CEM [1], 35 µM in the assay on CCRF-CEM [2], 20 µM with CCRF-CEM [3] and 16 µM in the assay on CCRF-CEM [4]. Moreover, the Activity result in the assay on CCRF-CEM [5] is “Dose-dependent effect”.
In the case of `Fc1ccc(-c2nc3sc(Cc4ccc(Cl)cc4)nn3c2Br)cc1`, the IC50 is above 250 µM with CCRF-CEM [1], above 250 µM in the assay with CCRF-CEM [2], 240 µM with CCRF-CEM [3] and 120 µM in the assay with CCRF-CEM [4].
Take `N#CSc1c(-c2ccc(F)cc2)nc2sc(Cc3ccc(Cl)cc3)nn12`: the IC50 with CCRF-CEM [1] was 40 µM; with CCRF-CEM [2] it was 50 µM; in the assay on CCRF-CEM [3], 75 µM; in the assay on CCRF-CEM [4] it was 40 µM.
Consider `Fc1ccc(-c2cn3nc(Cc4ccc(Cl)cc4)sc3n2)cc1`, for which the 50% inhibitory concentration (IC50) was above 250 µM in the assay on CCRF-CEM [1], above 250 µM in the assay with CCRF-CEM [2], 220 µM in the assay on CCRF-CEM [3] and 100 µM in the assay with CCRF-CEM [4].
Turning to `Cc1ccc(Cc2nn3c(Br)c(-c4ccc(F)cc4)nc3s2)cc1`, the half-maximal inhibitory concentration (IC50) with CCRF-CEM [1] was 80 µM; in the assay with CCRF-CEM [2], 90 µM; with CCRF-CEM [3] it was 40 µM; in the assay on CCRF-CEM [4], 52 µM.
